Assay results taken from ChEMBL document CHEMBL1138488, “Synthesis and biological evaluation of 3,3-difluoropyridine-2,4(1H,3H)-dione and 3-deaza-3-fluorouracil base and nucleoside derivatives” (J Med Chem, 2009).
Calls of active or inactive are those of the source. The rule behind the calls is not given here.

How the values were obtained:
[1] = tested on: Moloney murine sarcoma virus; assay: Antiviral activity against Moloney sarcoma virus replication infected in mouse […] cells assessed as virus-induced transformation of cells at <=100 uM measured on day 6 postinfection; type: functional, organism-based
Summary of the method: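 Murine C3H/3T3 embryo fibroblasts were grown to confluency and infected with Moloney murine sarcoma virus at 75 focus-forming units. Compound concentrations were then added, and virus-induced transformation was examined microscopically at day 6 postinfection.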

[2] = Cytostatic activity against human Molt4/C8 cells after 3 days by Coulter counting analysis; type: ADME, cell-based, MOLT-4
Summary of the method: (§1)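 Molt4/C8 or CEM lymphocytes were seeded at 75000 cells per well with varying compound concentrations. Viable cells were counted by Coulter counter after 3 days. CC₅₀ is the concentration inhibiting cell proliferation by 50%.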

Human alphaherpesvirus 1 [3] = assay: Antiviral activity against HSV1 KOS infected in HEL cells assessed as virus-induced cytopathic effect at <=100 uM; type: functional, organism-based
CCRF-CEM = assay: Cytostatic activity against human CEM cells at <=500 uM after 3 days by Coulter counting analysis; type: cell-based; conditions: 72 h; summary of the method: as §1
Human alphaherpesvirus 1 [4] = assay: Antiviral activity against acyclovir-resistant […] kinase-deficient HSV1 KOS infected in HEL cells assessed as virus-induced cytopathic effect at <=100 uM; type: functional, organism-based
Human betaherpesvirus 5 [5] = assay: Antiviral activity against HCMV AD169 infected in HEL cells assessed as inhibition of virus-induced cytopathic effect at <=100 uM; type: functional, organism-based
Summary of the method: (§2)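 Confluent cell monolayers were inoculated with 100 CCID₅₀ of virus, and virus was adsorbed for 1 h. Residual virus was then removed and cells were incubated with serial compound concentrations ([…], ... µM). Cytopathicity was scored once it reached completion in untreated virus-infected control cultures.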

Punta Toro virus = assay: Antiviral activity against Punta Toro virus infected in african green monkey Vero cells assessed as inhibition of virus-induced cytopathic effect at <=100 uM; type: functional, organism-based; summary of the method: as §2
[6] = Cytostatic activity against human CEM cells after 3 days by Coulter counting analysis; type: cell-based, CCRF-CEM; summary of the method: as §1
L1210 = assay: Cytostatic activity against mouse L1210 cells at <=500 uM after 2 days by Coulter counting analysis; type: ADME, cell-based; conditions: l1210, 48 h
Summary of the method: (§3)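 Murine leukemia L1210 cells were seeded at 50000 cells per well with varying compound concentrations. Viable cell number was counted by Coulter counter after 2 days.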

Sindbis virus = assay: Antiviral activity against Sindbis virus infected in african green monkey Vero cells assessed as inhibition of virus-induced cytopathic effect at <=100 uM; type: functional, organism-based; summary of the method: as §2
[7] = tested on: Human immunodeficiency virus 1; assay: Antiviral activity against HIV1 3B replication in human CEM cells assessed as virus-induced giant cell formation at <=100 uM after 4 days; type: functional, organism-based; conditions: CCRF-CEM
Summary of the method: (§4)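 CEM cells (~3 × 10⁵ cells/cm³) were infected with 100 CCID₅₀/mL of HIV-1(III_B) or HIV-2(ROD) and seeded into wells containing compound dilutions. After 4 days at 37 °C, virus-induced giant cell formation was examined microscopically.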

[8] = tested on: Vesicular stomatitis virus; assay: Antiviral activity against Vesicular stomatitis virus infected in human HeLa cells assessed as inhibition of virus-induced cytopathic effect at <=100 uM; type: functional, organism-based
[9] = tested on: Respiratory syncytial virus; assay: Antiviral activity against Respiratory syncytial virus infected in human HeLa cells assessed as inhibition of virus-induced cytopathic effect at <=100 uM; type: functional, organism-based; summary of the method: as §2
[10] = tested on: Mammalian orthoreovirus 3; assay: Antiviral activity against Reovirus 3 infected in african green monkey Vero cells assessed as inhibition of virus-induced cytopathic effect at <=100 uM; type: functional, organism-based
Coxsackievirus B4 = assay: Antiviral activity against Coxsackievirus B4 infected in human HeLa cells assessed as inhibition of virus-induced cytopathic effect at <=100 uM; type: functional, organism-based; summary of the method: as §2
[11] = Cytostatic activity against human Molt4/C8 cells at <=500 uM after 3 days by Coulter counting analysis; type: ADME, cell-based; conditions: molt-4, 72 h; summary of the method: as §1
[12] = Cytostatic activity against mouse L1210 cells after 2 days by Coulter counting analysis; type: ADME, cell-based; summary of the method: as §3
Human alphaherpesvirus 2 = assay: Antiviral activity against HSV2 strain G infected in HEL cells assessed as virus-induced cytopathic effect at <=100 uM; type: functional, organism-based
Vaccinia virus = assay: Antiviral activity against Vaccinia virus infected in HEL cells assessed as inhibition of virus-induced cytopathic effect at <=100 uM; type: functional, organism-based; conditions: Orthopoxvirus vaccinia
[13] = tested on: Human immunodeficiency virus 2; assay: Antiviral activity against HIV2 ROD replication in human CEM cells assessed as virus-induced giant cell formation at <=100 uM after 4 days; type: functional, organism-based; conditions: CCRF-CEM; summary of the method: as §4
Human alphaherpesvirus 3 [14] = assay: Antiviral activity against thymidine kinase expressing Varicella zoster virus Oka infected in human HEL cells assessed as inhibition of virus-induced cytopathic effect at <=100 uM; type: functional, organism-based; summary of the method: as §2
Human respirovirus 3 = assay: Antiviral activity against Parainfluenza virus type 3 infected in african green monkey Vero cells assessed as inhibition of virus-induced cytopathic effect at <=100 uM; type: functional, organism-based; summary of the method: as §2
Human alphaherpesvirus 3 [15] = assay: Antiviral activity against thymidine kinase deficient Varicella zoster virus 07/1 infected in human HEL cells assessed as inhibition of virus-induced cytopathic effect at <=100 uM; type: functional, organism-based; summary of the method: as §2
[16] = tested on: Vesicular stomatitis virus; assay: Antiviral activity against Vesicular stomatitis virus infected in HEL cells assessed as inhibition of virus-induced cytopathic effect at <=100 uM; type: functional, organism-based
Human betaherpesvirus 5 [17] = assay: Antiviral activity against HCMV Davis infected in HEL cells assessed as inhibition of virus-induced cytopathic effect at <=100 uM; type: functional, organism-based; summary of the method: as §2

SMILES | Activity [1] | Activity (Human alphaherpesvirus 1 [3]) | Activity (CCRF-CEM) | Activity (Human alphaherpesvirus 1 [4]) | Activity (Human betaherpesvirus 5 [5]) | Activity (Punta Toro virus) | Activity (L1210) | Activity (Sindbis virus) | Activity [7] | Activity [8] | Activity [9] | Activity [10] | Activity (Coxsackievirus B4) | Activity [11] | Activity (Human alphaherpesvirus 2) | Activity (Vaccinia virus) | Activity [13] | Activity (Human alphaherpesvirus 3 [14]) | Activity (Human respirovirus 3) | Activity (Human alphaherpesvirus 3 [15]) | other results
O=c1c(F)c(O)ccn1[C@@H]1O[C@H](CO)[C@@H](O)[C@H]1O | inactive | inactive | Not Active | inactive | inactive | inactive | Not Active | inactive | inactive | inactive | inactive | inactive | inactive | Not Active | inactive | inactive | inactive | inactive | inactive | inactive | CC50 at 72 h [2]: 4.4 µM; CC50 at 72 h [6]: 9.6 µM; CC50 at 48 h [12]: 6.7 µM; Activity [16]: inactive; Activity (Human betaherpesvirus 5 [17]): inactive
O=c1c(F)c(O)ccn1[C@H]1C[C@H](O)[C@@H](CO)O1 | inactive | inactive | Not Active | inactive | inactive | inactive | Not Active | inactive | inactive | inactive | inactive | inactive | inactive | Not Active | inactive | inactive | inactive | inactive | inactive | inactive | Activity [16]: inactive; Activity (Human betaherpesvirus 5 [17]): inactive
NC(=O)Cc1ccn([C@@H]2O[C@H](CO)[C@@H](O)[C@H]2O)c(=O)c1F | inactive | inactive | Not Active | inactive | inactive | inactive | Not Active | inactive | inactive | inactive | inactive | inactive | inactive | Not Active | inactive | inactive | inactive | inactive | inactive | inactive | Activity [16]: inactive; Activity (Human betaherpesvirus 5 [17]): inactive
